Source: ChEMBL document CHEMBL1255475, “Mutant prevention concentrations of four carbapenems against gram-negative rods” (2010)
Converted amounts (≈) assume the structure as drawn.

Key:
Assay type in all cases: functional
Klebsiella pneumoniae [1] = assay: Antibacterial activity against beta-lactamase-positive ESBL-positive Klebsiella pneumoniae E475 incubated up to 7 days by agar dilution method; settings: E475, 168 h
Klebsiella pneumoniae [2] = assay: Antibacterial activity against beta-lactamase-positive ESBL-negative Klebsiella pneumoniae E481 incubated up to 7 days by agar dilution method; settings: E481, 168 h
Klebsiella pneumoniae [3] = assay: Antibacterial activity against beta-lactamase-negative Klebsiella pneumoniae E417 incubated up to 7 days by agar dilution method; settings: E417, 168 h
How it was run: (§1)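 MIC by CLSI agar dilution, with quality-control strains in each run. Beta-lactamase status was set by 30 μg cefazolin Kirby-Bauer disk diffusion. ESBL status was set by cefotaxime and ceftazidime disks (30 μg) with and without clavulanic acid (10 μg).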

Klebsiella pneumoniae [4] = assay: Antibacterial activity against beta-lactamase-positive ESBL-positive Klebsiella pneumoniae E457 incubated up to 7 days by agar dilution method; settings: E457, 168 h; how it was run: as §1
Escherichia coli [5] = assay: Antibacterial activity against beta-lactamase-negative Escherichia coli E348 incubated up to 7 days by agar dilution method; settings: E348, 168 h
Escherichia coli [6] = assay: Antibacterial activity against beta-lactamase-negative Escherichia coli E350 […] by agar dilution method
Escherichia coli [7] = assay: Antibacterial activity against beta-lactamase-positive ESBL-negative Escherichia coli E415 incubated up to 7 days by agar dilution method; settings: E415, 168 h; how it was run: as §1
Escherichia coli [8] = assay: Antibacterial activity against beta-lactamase-positive ESBL-positive Escherichia coli E446 incubated up to 7 days by agar dilution method; settings: E446, 168 h; how it was run: as §1
Escherichia coli [9] = assay: Antibacterial activity against beta-lactamase-positive ESBL-positive Escherichia coli E450 incubated up to 7 days by agar dilution method; settings: E450, 168 h; how it was run: as §1
Klebsiella pneumoniae [10] = assay: Antibacterial activity against beta-lactamase-negative Klebsiella pneumoniae E357 incubated up to 7 days by agar dilution method; settings: E357, 168 h
Klebsiella pneumoniae [11] = assay: Antibacterial activity against beta-lactamase-negative Klebsiella pneumoniae E358 incubated up to 7 days by agar dilution method; settings: E358, 168 h
Klebsiella pneumoniae [12] = assay: Antibacterial activity against beta-lactamase-negative Klebsiella pneumoniae E360 incubated up to 7 days by agar dilution method; settings: E360, 168 h
Klebsiella pneumoniae [13] = assay: Antibacterial activity against beta-lactamase-negative Klebsiella pneumoniae E361 incubated up to 7 days by agar dilution method; settings: E361, 168 h
Acinetobacter baumannii [14] = assay: Antibacterial activity against Acinetobacter baumannii A931 assessed as mutant prevention concentration after overnight incubation
Acinetobacter baumannii [15] = assay: Antibacterial activity against Acinetobacter baumannii A897 assessed as mutant prevention concentration after overnight incubation
Acinetobacter baumannii [16] = assay: Antibacterial activity against Acinetobacter baumannii A901 assessed as mutant prevention concentration after overnight incubation
Acinetobacter baumannii [17] = assay: Antibacterial activity against Acinetobacter baumannii A903 assessed as mutant prevention concentration after overnight incubation
Klebsiella pneumoniae [18] = assay: Antibacterial activity against beta-lactamase-negative Klebsiella pneumoniae E362 assessed as mutant prevention concentration after overnight incubation
Klebsiella pneumoniae [19] = assay: Antibacterial activity against beta-lactamase-positive ESBL-positive Klebsiella pneumoniae E476 assessed as mutant prevention concentration after overnight incubation
How it was run: (§2)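 Overnight growth on blood trypticase soy agar (35°C, air) was resuspended in 0.9% saline and counted on drug-free Mueller-Hinton agar. […] Colonies were retested by agar dilution to confirm mutants. MPC was the lowest concentration preventing resistant-mutant growth.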

Klebsiella pneumoniae [20] = assay: Antibacterial activity against beta-lactamase-positive ESBL-negative Klebsiella pneumoniae E472 assessed as mutant prevention concentration after overnight incubation; how it was run: as §2
Klebsiella pneumoniae [21] = assay: Antibacterial activity against beta-lactamase-positive ESBL-negative Klebsiella pneumoniae E477 assessed as mutant prevention concentration after overnight incubation; how it was run: as §2
Klebsiella pneumoniae [22] = assay: Antibacterial activity against beta-lactamase-positive ESBL-positive Klebsiella pneumoniae E453 assessed as mutant prevention concentration after overnight incubation; how it was run: as §2
Pseudomonas aeruginosa [23] = assay: Antibacterial activity against Pseudomonas aeruginosa P373 assessed as mutant prevention concentration after overnight incubation
Pseudomonas aeruginosa [24] = assay: Antibacterial activity against Pseudomonas aeruginosa P319 assessed as mutant prevention concentration after overnight incubation
Pseudomonas aeruginosa [25] = assay: Antibacterial activity against Pseudomonas aeruginosa P323 assessed as mutant prevention concentration after overnight incubation
Pseudomonas aeruginosa [26] = assay: Antibacterial activity against Pseudomonas aeruginosa P337 assessed as mutant prevention concentration after overnight incubation
Pseudomonas aeruginosa [27] = assay: Antibacterial activity against Pseudomonas aeruginosa P328 assessed as mutant prevention concentration after overnight incubation
Pseudomonas aeruginosa [28] = assay: Antibacterial activity against Pseudomonas aeruginosa P370 assessed as mutant prevention concentration after overnight incubation
Pseudomonas aeruginosa [29] = assay: Antibacterial activity against Pseudomonas aeruginosa P341 assessed as mutant prevention concentration after overnight incubation
Pseudomonas aeruginosa [30] = assay: Antibacterial activity against Pseudomonas aeruginosa P358 assessed as mutant prevention concentration after overnight incubation
Pseudomonas aeruginosa [31] = assay: Antibacterial activity against Pseudomonas aeruginosa P376 assessed as mutant prevention concentration after overnight incubation
Pseudomonas aeruginosa [32] = assay: Antibacterial activity against Pseudomonas aeruginosa P326 assessed as mutant prevention concentration after overnight incubation
Acinetobacter baumannii [33] = assay: Antibacterial activity against Acinetobacter baumannii A850 assessed as mutant prevention concentration after overnight incubation
Acinetobacter baumannii [34] = assay: Antibacterial activity against Acinetobacter baumannii A851 assessed as mutant prevention concentration after overnight incubation
Acinetobacter baumannii [35] = assay: Antibacterial activity against Acinetobacter baumannii A912 assessed as mutant prevention concentration after overnight incubation
Escherichia coli [36] = assay: Antibacterial activity against beta-lactamase-negative Escherichia coli E344 assessed as mutant prevention concentration after overnight incubation
Escherichia coli [37] = assay: Antibacterial activity against beta-lactamase-negative Escherichia coli E346 assessed as mutant prevention concentration after overnight incubation
Escherichia coli [38] = assay: Antibacterial activity against beta-lactamase-negative Escherichia coli E348 assessed as mutant prevention concentration after overnight incubation
Escherichia coli [39] = assay: Antibacterial activity against beta-lactamase-positive ESBL-negative Escherichia coli E415 assessed as mutant prevention concentration after overnight incubation; how it was run: as §2
Escherichia coli [40] = assay: Antibacterial activity against beta-lactamase-positive ESBL-positive Escherichia coli E446 assessed as mutant prevention concentration after overnight incubation; how it was run: as §2
Escherichia coli [41] = assay: Antibacterial activity against beta-lactamase-positive ESBL-positive Escherichia coli E450 assessed as mutant prevention concentration after overnight incubation; how it was run: as §2
Escherichia coli [42] = assay: Antibacterial activity against beta-lactamase-positive ESBL-positive Escherichia coli E452 assessed as mutant prevention concentration after overnight incubation; how it was run: as §2
Escherichia coli [43] = assay: Antibacterial activity against beta-lactamase-positive ESBL-positive Escherichia coli E456 assessed as mutant prevention concentration after overnight incubation; how it was run: as §2
Escherichia coli [44] = assay: Antibacterial activity against beta-lactamase-positive ESBL-positive Escherichia coli E465 assessed as mutant prevention concentration after overnight incubation; how it was run: as §2
Escherichia coli [45] = assay: Antibacterial activity against beta-lactamase-positive ESBL-negative Escherichia coli E483 assessed as mutant prevention concentration after overnight incubation; how it was run: as §2
Klebsiella pneumoniae [46] = assay: Antibacterial activity against beta-lactamase-negative Klebsiella pneumoniae E359 assessed as mutant prevention concentration after overnight incubation
Klebsiella pneumoniae [47] = assay: Antibacterial activity against beta-lactamase-negative Klebsiella pneumoniae E361 assessed as mutant prevention concentration after overnight incubation

Structure (SMILES): C[C@@H](O)[C@H]1C(=O)N2C(C(=O)O)=C(S[C@@H]3CN[C@H](C(=O)N(C)C)C3)[C@H](C)[C@H]12 [MEROPENEM]
- MIC (Klebsiella pneumoniae [1]): 4 mg/L (≈ 10.4 µM)
- MIC (Klebsiella pneumoniae [2]): 1 mg/L (≈ 2.61 µM)
- MIC (Klebsiella pneumoniae [3]): 0.06 mg/L (≈ 0.156 µM)
- MIC (Klebsiella pneumoniae [4]): 0.06 mg/L (≈ 0.156 µM)
- MIC (Escherichia coli [5]): 0.03 mg/L (≈ 0.0782 µM)
- MIC (Escherichia coli [6]): 0.03 mg/L (≈ 0.0782 µM)
- MIC (Escherichia coli [7]): 0.06 mg/L (≈ 0.156 µM)
- MIC (Escherichia coli [8]): 0.03 mg/L (≈ 0.0782 µM)
- MIC (Escherichia coli [9]): 0.03 mg/L (≈ 0.0782 µM)
- MIC (Klebsiella pneumoniae [10]): 0.03 mg/L (≈ 0.0782 µM)
- MIC (Klebsiella pneumoniae [11]): 0.03 mg/L (≈ 0.0782 µM)
- MIC (Klebsiella pneumoniae [12]): 0.03 mg/L (≈ 0.0782 µM)
- MIC (Klebsiella pneumoniae [13]): 0.06 mg/L (≈ 0.156 µM)
- MPC (Acinetobacter baumannii [14]): 4 µg/mL
- MPC (Acinetobacter baumannii [15]): 1 µg/mL
- MPC (Acinetobacter baumannii [16]): 8 µg/mL
- MPC (Acinetobacter baumannii [17]): 8 µg/mL
- MPC (Klebsiella pneumoniae [18]): 0.125 µg/mL
- MPC (Klebsiella pneumoniae [19]): >64 µg/mL
- MPC (Klebsiella pneumoniae [20]): 32 µg/mL
- MPC (Klebsiella pneumoniae [21]): 8 µg/mL
- MPC (Klebsiella pneumoniae [22]): 0.5 µg/mL
- MPC (Pseudomonas aeruginosa [23]): >8 µg/mL
- MPC (Pseudomonas aeruginosa [24]): 8 µg/mL
- MPC (Pseudomonas aeruginosa [25]): 4 µg/mL
- MPC (Pseudomonas aeruginosa [26]): 8 µg/mL
- MPC (Pseudomonas aeruginosa [27]): 16 µg/mL
- MPC (Pseudomonas aeruginosa [28]): >4 µg/mL
- MPC (Pseudomonas aeruginosa [29]): 8 µg/mL
- MPC (Pseudomonas aeruginosa [30]): 32 µg/mL
- MPC (Pseudomonas aeruginosa [31]): 16 µg/mL
- MPC (Pseudomonas aeruginosa [32]): 64 µg/mL
- MPC (Acinetobacter baumannii [33]): 16 µg/mL
- MPC (Acinetobacter baumannii [34]): 32 µg/mL
- MPC (Acinetobacter baumannii [35]): 4 µg/mL
- MPC (Escherichia coli [36]): 0.03 µg/mL
- MPC (Escherichia coli [37]): 0.06 µg/mL
- MPC (Escherichia coli [38]): 0.06 µg/mL
- MPC (Escherichia coli [39]): 0.125 µg/mL
- MPC (Escherichia coli [40]): 0.125 µg/mL
- MPC (Escherichia coli [41]): 0.06 µg/mL
- MPC (Escherichia coli [42]): 0.06 µg/mL
- MPC (Escherichia coli [43]): 0.125 µg/mL
- MPC (Escherichia coli [44]): >1 µg/mL
- MPC (Escherichia coli [45]): 4 µg/mL
- MPC (Klebsiella pneumoniae [46]): 0.125 µg/mL
- MPC (Klebsiella pneumoniae [47]): 0.125 µg/mL
